Most compounds without a hit are left out; they make up all but 3.5% or so of the library.
MrgX1 antagonist: antagonists of human MrgX1 receptor | Q96LB2 | MRGX1-HEK293 calcium flux, Fluo-4, BAM8-22 antagonism; active compounds read low | B-score at 10 µM | actives 1.3% (n = 310,000);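 active = calcium-response B-score plate-corrected more than 3 library SD below zero, starting fluorescence within 5 deviations, no agonist response on first addition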;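 note: peak minus trough fluorescence over baseline after final BAM8-22 challenge near maximal dose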
Target sequence (Q96LB2 whole entry, looked up): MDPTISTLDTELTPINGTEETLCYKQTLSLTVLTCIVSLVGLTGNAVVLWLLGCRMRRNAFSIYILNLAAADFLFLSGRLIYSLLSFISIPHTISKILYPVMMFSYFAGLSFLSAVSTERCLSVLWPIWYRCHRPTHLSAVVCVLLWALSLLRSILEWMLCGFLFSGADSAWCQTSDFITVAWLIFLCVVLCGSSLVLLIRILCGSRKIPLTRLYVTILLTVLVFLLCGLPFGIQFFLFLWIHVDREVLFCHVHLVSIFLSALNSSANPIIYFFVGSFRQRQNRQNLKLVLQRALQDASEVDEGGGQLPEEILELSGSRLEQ
MrgX1 ag: activates human MrgX1 receptor signaling; Q96LB2; MrgX1-HEK293 cells, Fluo-4 calcium fluorescence, agonist mode; active compounds read high; B-score at 10 µM; actives 0.44% (n = 310,000); AID 588627;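 active = calcium response B-score plate-corrected fluorescence ratio at least 3 library SD, with starting fluorescence B-score inside 5 SD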
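Material – MrgX1-expressing HEK293 cells · Input – 15,000 cells seeded per well · Dosing – compound as first of three additions · Times – overnight seeding, then 1 h dark dye loading · Measured by – kinetic Fluo-4 NW fluorescence of intracellular calcium · Read-out – B-scored fluorescence response ratio · Benchmarks – positive and negative control wells on each plate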
RGS4 pot: potentiators or activators of RGS4; actives 0.92% (n = 310,000); AID 463111; B-score at 10 µM; HEK293 M3R/inducible RGS4, carbachol calcium flux Fluo4; active compounds read low;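 active = B-score of the integrated calcium signal more than 4 SD below the library mean, with starting fluorescence not abnormally high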;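 note: negative B-score means reduced calcium response which marks RGS4 activation or potentiation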
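Material: Inducible-RGS4 HEK293 cells carrying M3 receptor; also added: carbachol at ECmax as muscarinic agonist stimulus; incubation: compound preincubation 20 min at room temperature before agonist; signal: Fluo4-AM (2 µM) calcium-flux fluorescence, kinetic read; measure: integrated calcium ratio converted to B score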
RGS4 block: human RGS4 inhibition; AID 463165; HEK293 M3R/RGS4 inducible, Fluo-4 calcium flux; active compounds read high; triggered by carbachol at its EC20; P49798; B-score at 10 µM; actives 0.45% (n = 310,000);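 active = B-score, a plate-corrected calcium signal, over three deviations above library mean, with baseline fluorescence within five deviations of library mean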;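 note: RGS4 expression induced by doxycycline in cells with stable M3 receptor; B-score is computed from the integrated fluorescence ratio over baseline after carbachol; higher B-score means a larger calcium signal and so more RGS4 inhibition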
Target sequence (P49798 whole entry, looked up): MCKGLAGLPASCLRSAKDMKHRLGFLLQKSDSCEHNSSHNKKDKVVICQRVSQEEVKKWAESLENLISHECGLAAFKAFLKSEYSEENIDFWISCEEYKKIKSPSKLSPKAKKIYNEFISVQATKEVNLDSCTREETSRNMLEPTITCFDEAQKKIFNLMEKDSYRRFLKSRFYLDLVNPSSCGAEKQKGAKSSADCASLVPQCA
MrgX1 allo act: allosterically activates human MrgX1 receptor signaling; Q96LB2; MrgX1-HEK293, Fluo-4 calcium flux, FDSS; active compounds read high; B-score at 10 µM; actives 0.63% (n = 310,000); AID 588675;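 active = plate-corrected calcium response at least 3 library SD above typical, normal starting fluorescence, not activating the receptor alone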;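 note: compound read alongside a low EC10 to EC30 dose of BAM8-22 agonist; peak minus trough fluorescence over baseline measured at the second addition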
MrgX1 antag conf: confirmation of human MrgX1 receptor antagonists. MrgX1-HEK293, BAM8-22 calcium flux, Fluo-4; active compounds read low. AID 602420. remaining BAM8-22 calcium response % of control (active compounds read low), % at 10 µM. shares compounds with MrgX1 antagonist. actives 19% (n = 2,300);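 active = remaining agonist calcium response no higher than 100% minus 3 SD of agonist-only control wells, with starting fluorescence near control levels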;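 note: agonist BAM8-22 given at a near maximal EC90 to ECmax level; peak minus minimum fluorescence divided by baseline after agonist addition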
HEK293 Ca flux: activity in parental HEK293 cells lacking MrgX1; shares compounds with MrgX1 antagonist; AID 624111; fluorescence ratio F(max-min)/F0 at 10 µM; Fluo-4 calcium fluorescence, FDSS; actives 2% (n = 4,000);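 active = duplicate-averaged calcium fluorescence ratio at least three times the standard deviation of buffer wells, a nonspecific response in parental cells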
HEK293 Ca counter: MrgX1 allosteric activator counter-screen hit in parental HEK293 cells; shares compounds with MrgX1 antagonist; parental HEK293 calcium flux, Fluo-4 fluorescence ratio; active compounds read high; fluorescence ratio F(max-min)/F0 at 10 µM; actives 0.4% (n = 4,000); AID 624114;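 active = calcium fluorescence ratio, averaged over duplicates, at least 3 SD of the buffer-well ratio, meaning a nonspecific response in receptor-free cells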;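 note: untransfected parental HEK293 lacking MrgX1 used as counterscreen for MrgX1 allosteric activators; fluorescence change taken during the second addition on a kinetic imager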
HEK293 Ca cntr2: counter-screen for MrgX1 activators: effect in parental HEK293 cells | shares compounds with MrgX1 antagonist | Fluo-4 calcium fluorescence (FDSS); active compounds read high | fluorescence ratio F(max-min)/F0 at 10 µM | actives 8.7% (n = 4,000) | AID 624115;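 active = calcium fluorescence ratio at least three times the spread of buffer wells, meaning a non-specific response in parental cells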
Of the large screens only hits and unclear results are named; the others gave an inactive call (follow-up assays come after a bar, where shown).

CCOc1ccc(C(=O)N2CCN(c3ccccn3)CC2)cc1OCC	MrgX1 antagonist -4.81 | MrgX1 antag conf inactive | HEK293 Ca flux inactive | HEK293 Ca counter inactive | HEK293 Ca cntr2 67.7
Cc1cccc(NC(=S)N2CCC(C(N)=O)(N3CCCCC3)CC2)c1C	none
COc1ccc(-n2c(O)c(C=Nc3ccccc3)c3ccccc3c2=O)cc1	none
CCc1ccc(NC(=O)Cc2ccc(NC3=NC4CS(=O)(=O)CC4S3)cc2)cc1 (stereo unspecified)	MrgX1 antagonist -6.13 | MrgX1 antag conf inactive | HEK293 Ca flux inactive | HEK293 Ca counter inactive | HEK293 Ca cntr2 inactive
COc1ccc(OC)c(-n2c(SCC(N)=O)nnc2-c2c[nH]c3ccccc23)c1	MrgX1 antagonist -6.7 | MrgX1 antag conf inactive | HEK293 Ca flux inactive | HEK293 Ca counter inactive | HEK293 Ca cntr2 inactive
CCn1ccc(C(=O)Nc2ncc(C)s2)n1	MrgX1 antagonist -5.4 | MrgX1 antag conf inactive | HEK293 Ca flux inactive | HEK293 Ca counter inactive | HEK293 Ca cntr2 inactive
Cc1ccc(-c2nc3cnccn3c2Nc2ccc3c(c2)OCO3)o1	none
O=C(c1cc(F)c(F)cc1Cl)N1CCOCC1	none
Cc1nn(C)c(C)c1CN(Cc1nc(CCC(C)C)no1)C(C)C	MrgX1 antagonist -4.63 | MrgX1 antag conf inactive | HEK293 Ca flux inactive | HEK293 Ca counter inactive | HEK293 Ca cntr2 inactive
Cc1c(CN2CCC(n3nccc3NC(=O)C3CCOC3)CC2)[nH]c2ccccc12 (stereo unspecified)	none
CCCc1ncc(CN2CCCC(C(=O)Nc3ccc(-c4cccc(OC)c4)cc3)C2)cn1 (stereo unspecified)	none
CCCn1c(=O)c2c(nc3n2CCCN3CCc2ccc(OC)c(OC)c2)n(C)c1=O	MrgX1 antagonist -4.8 | MrgX1 antag conf inactive | HEK293 Ca flux inactive | HEK293 Ca counter inactive | HEK293 Ca cntr2 inactive
CCOc1ccc(-n2ccnc(SCC(=O)NCCc3ccccc3)c2=O)cc1	none
CN(C)/C=C/C(=O)c1ccc(N2CCN(c3ncc(C(F)(F)F)cc3Cl)CC2)cc1	none
CC(=O)Nc1cccc(OCC(=O)NC(C)c2ccc3ccccc3c2)c1 (stereo unspecified)	none
COc1ccccc1NC(=O)Cc1noc(CSc2nnc(N)s2)n1	MrgX1 antagonist -7.73 | MrgX1 antag conf inactive | HEK293 Ca flux inactive | HEK293 Ca counter inactive | HEK293 Ca cntr2 inactive
COCC(C)NC(=O)c1cc(-c2ccc(O)cc2)on1 (stereo unspecified)	MrgX1 antagonist -5.98 | MrgX1 antag conf inactive | HEK293 Ca flux inactive | HEK293 Ca counter inactive | HEK293 Ca cntr2 inactive
CSC1=NCCN1C(=O)c1ccc(Br)o1	MrgX1 antagonist -5.37 | MrgX1 antag conf inactive | HEK293 Ca flux inactive | HEK293 Ca counter inactive | HEK293 Ca cntr2 inactive
COc1ccc(C(=O)N/N=C/c2ccc(OC)c(CN3CCc4cc(OC)c(OC)cc4C3C)c2)cc1 (stereo unspecified)	none
O=C1CN(C(=O)/C=C/c2cc(Br)ccc2F)CCN1	none
Nc1nc(C23CC4CC(CC(Cl)(C4)C2)C3)cs1	none
COc1ccc(/C=C/C(=O)NC(=S)NNC(=O)Cc2cccs2)cc1OC	none
O=C1N/C(=N/S(=O)(=O)c2ccccc2)S/C1=C/c1cccnc1	none
O=C(NC1CCN(C(=O)Nc2ccc(F)cc2)CC1)c1cccc(F)c1	none
CCOC(=O)COc1ccc(S(=O)(=O)NCC2CCCO2)cc1 (stereo unspecified)	MrgX1 antagonist -4.7 | MrgX1 antag conf inactive | HEK293 Ca flux inactive | HEK293 Ca counter inactive | HEK293 Ca cntr2 inactive
O=C(NCc1ccccn1)C(=O)Nc1nc(C23CC4CC(CC(C4)C2)C3)cs1	none
Cc1ccc(C)c(NC(=O)CN(C)C(=O)c2cccc(S(=O)(=O)N(C)C)c2)c1	MrgX1 antagonist -4.93 | MrgX1 antag conf 84.4% | HEK293 Ca flux inactive | HEK293 Ca counter inactive | HEK293 Ca cntr2 inactive
O=C(N[C@@H](Cc1ccc(O)cc1)C(=O)O)c1cccnc1	none
COc1ccc(-c2nnn(CC(=O)c3ccccc3)n2)cc1OC	MrgX1 antagonist -4.7 | MrgX1 antag conf inactive | HEK293 Ca flux inactive | HEK293 Ca counter inactive | HEK293 Ca cntr2 inactive
O=C(CN1CCN(S(=O)(=O)c2ccccc2)CC1)NCCc1ccccc1	none
CCCOC(=O)c1cc(=O)[nH]c2ccccc12	MrgX1 antagonist -4.74 | MrgX1 antag conf inactive | HEK293 Ca flux inactive | HEK293 Ca counter inactive | HEK293 Ca cntr2 inactive
Cc1ccc2nsnc2c1S(=O)(=O)N1CCN(Cc2ccc3c(c2)OCO3)CC1	MrgX1 antagonist -7.5 | MrgX1 antag conf inactive | HEK293 Ca flux inactive | HEK293 Ca counter inactive | HEK293 Ca cntr2 inactive
C=CCC(C(=O)NC(C)c1ccccc1)C(=O)NC(C)c1ccccc1 (stereo unspecified)	none
CCNc1nc2c(c(=O)[nH]c(=O)n2C)n1CC(C)C	MrgX1 antagonist -4.59 | MrgX1 antag conf inactive | HEK293 Ca flux inactive | HEK293 Ca counter inactive | HEK293 Ca cntr2 inactive
CC(NC(=O)C1CSC2(C)CCC(=O)N12)c1ccccc1Cl (stereo unspecified)	none
C#CCOCCOCCOCCNc1nc(N2CCN(C(=O)CCCCCCCCCCNC(=O)[C@H](CO)n3cc(CCCSC)nn3)CC2)nc(N2CCN(C(=O)CCCCCCCCCCNC(=O)[C@H](CCCN=C(N)N)n3cc(C[C@@H](C)CC)nn3)CC2)n1	none (no result: RGS4 pot, RGS4 block)
COc1ccccc1-n1cnnc1SC(C)C(=O)Nc1cccc([N+](=O)[O-])c1 (stereo unspecified)	none
COCC(=O)Nc1nnc(COc2ccc(Cl)cc2)s1	MrgX1 antagonist -7.07 | MrgX1 antag conf inactive | HEK293 Ca flux inactive | HEK293 Ca counter inactive | HEK293 Ca cntr2 inactive
CCC(C)(C)n1nnnc1C(c1ccc(C)cc1)N1CCN(Cc2ccc3c(c2)OCO3)CC1 (stereo unspecified)	MrgX1 antagonist -6.18 | MrgX1 antag conf inactive | HEK293 Ca flux inactive | HEK293 Ca counter inactive | HEK293 Ca cntr2 inactive
CN(C)c1ccc(/C=C/c2ccc3ccccc3n2)cc1	MrgX1 antagonist -6.9 | MrgX1 antag conf inactive | HEK293 Ca flux 0.55 | HEK293 Ca counter inactive | HEK293 Ca cntr2 inactive
Oc1ccc(/C=N/n2c(COc3ccccc3)n[nH]c2=S)c(O)c1	none
O=C(c1nc2nc(-c3ccccc3)cc(C(F)(F)F)n2n1)N1CCOCC1	MrgX1 antagonist -5.5 | MrgX1 antag conf 85% | HEK293 Ca flux inactive | HEK293 Ca counter inactive | HEK293 Ca cntr2 inactive
COc1ccc(CC(C)N2CCN(Cc3ccccc3)CC2)c(OC)c1 (stereo unspecified)	MrgX1 antagonist -4.52 | MrgX1 antag conf inactive | HEK293 Ca flux inactive | HEK293 Ca counter inactive | HEK293 Ca cntr2 inactive
Cc1ccc(C)c(OC2=NS(=O)(=O)c3ccccc32)c1	MrgX1 antagonist -4.8 | MrgX1 antag conf inactive | HEK293 Ca flux inactive | HEK293 Ca counter inactive | HEK293 Ca cntr2 inactive
FC(F)(F)c1cccc(Cc2noc(CN3C[C@@H]4CCC[C@H]3C4)n2)c1	none
